Measurements taken from ChEMBL document CHEMBL1147446, “Antagonists of human CCR5 receptor containing 4-(pyrazolyl)piperidine side chains. Part 3: SAR studies on the benzylpyrazole segment” (Bioorg Med Chem Lett, 2004).

How the values were obtained:
HeLa [1] = assay: Inhibition of HIV-1 infectivity using BAL-1 strain against HeLa cell line was determined; assay type: functional; details: Homo sapiens
[2] = target: C-C chemokine receptor type 5 (Homo sapiens, UniProt P51681); assay: Inhibitory concentration for displacement of [125I]-MIP-1 alpha from recombinant human CC chemokine receptor 5 (CCR5) expressed in CHO cell; assay type: cell-based
Chain of C-C chemokine receptor type 5 (P51681 whole entry): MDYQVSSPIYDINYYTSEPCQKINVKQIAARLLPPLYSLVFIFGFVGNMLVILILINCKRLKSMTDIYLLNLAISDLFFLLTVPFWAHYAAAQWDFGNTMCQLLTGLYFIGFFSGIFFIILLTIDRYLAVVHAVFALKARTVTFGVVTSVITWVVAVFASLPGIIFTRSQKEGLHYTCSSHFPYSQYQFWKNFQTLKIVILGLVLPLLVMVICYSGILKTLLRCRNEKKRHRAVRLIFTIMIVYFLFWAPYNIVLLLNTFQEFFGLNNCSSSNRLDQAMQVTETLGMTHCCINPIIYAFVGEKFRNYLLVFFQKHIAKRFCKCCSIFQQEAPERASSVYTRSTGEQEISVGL
How it was run: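 Competitive binding to CCR5 on CHO cell membranes, read as displacement of [125I]-labeled MIP-1α. IC50 values are means of triplicate determinations. Standard errors were normally <15% within an assay. Assay-to-assay variation was within ±2-fold, judged from a standard compound.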

D(3) dopamine receptor [3] = target: T1, D(3) dopamine receptor (Homo sapiens, UniProt P35462); assay: (§1) Inhibitory activity against human dopamine receptor D3 at 10 uM
T1 sequence (P35462 whole entry): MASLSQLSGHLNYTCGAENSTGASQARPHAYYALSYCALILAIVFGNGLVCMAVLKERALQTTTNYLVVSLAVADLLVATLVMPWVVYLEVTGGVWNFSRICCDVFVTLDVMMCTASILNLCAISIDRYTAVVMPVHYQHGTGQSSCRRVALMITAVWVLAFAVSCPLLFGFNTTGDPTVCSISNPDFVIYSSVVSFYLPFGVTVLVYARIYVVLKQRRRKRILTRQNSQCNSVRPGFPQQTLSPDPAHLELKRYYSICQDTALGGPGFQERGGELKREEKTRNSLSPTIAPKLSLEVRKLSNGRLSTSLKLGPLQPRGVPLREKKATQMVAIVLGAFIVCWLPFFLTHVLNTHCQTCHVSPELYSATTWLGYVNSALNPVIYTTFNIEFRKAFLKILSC

[4] = target: T2, Sodium-dependent dopamine transporter (Homo sapiens, UniProt Q01959); assay: (§2) Inhibitory activity against human dopamine transporter at 10 uM
T2 sequence (Q01959 whole entry): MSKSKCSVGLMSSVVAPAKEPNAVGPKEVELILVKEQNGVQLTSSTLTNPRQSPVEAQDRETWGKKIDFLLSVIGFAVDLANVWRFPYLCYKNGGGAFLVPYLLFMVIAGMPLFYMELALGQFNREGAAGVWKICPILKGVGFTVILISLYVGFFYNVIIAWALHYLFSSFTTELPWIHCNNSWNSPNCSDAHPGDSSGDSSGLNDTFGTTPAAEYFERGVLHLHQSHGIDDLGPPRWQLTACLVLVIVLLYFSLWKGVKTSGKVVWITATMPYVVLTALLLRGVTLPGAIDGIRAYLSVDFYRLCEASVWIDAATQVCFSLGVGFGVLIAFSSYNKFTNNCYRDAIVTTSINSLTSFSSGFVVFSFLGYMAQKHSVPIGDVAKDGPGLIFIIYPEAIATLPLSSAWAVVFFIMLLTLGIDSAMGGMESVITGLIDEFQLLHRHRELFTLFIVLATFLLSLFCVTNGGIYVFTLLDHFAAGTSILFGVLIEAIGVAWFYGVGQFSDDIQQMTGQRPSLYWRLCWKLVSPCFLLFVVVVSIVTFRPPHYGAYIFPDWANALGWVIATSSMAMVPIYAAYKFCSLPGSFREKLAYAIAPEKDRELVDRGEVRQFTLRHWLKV

HeLa [5] = assay: Antiviral activities in a cell culture HIV-1 infectivity inhibition assay using HeLa cells plus 50% normal human serum; assay type: functional
[6] = target: Sodium-dependent noradrenaline transporter (Homo sapiens) (UniProt P23975); assay: Inhibitory activity against human adrenergic norepinephrine transporter at 10 uM
Chain of Sodium-dependent noradrenaline transporter (Homo sapiens) (P23975 whole entry): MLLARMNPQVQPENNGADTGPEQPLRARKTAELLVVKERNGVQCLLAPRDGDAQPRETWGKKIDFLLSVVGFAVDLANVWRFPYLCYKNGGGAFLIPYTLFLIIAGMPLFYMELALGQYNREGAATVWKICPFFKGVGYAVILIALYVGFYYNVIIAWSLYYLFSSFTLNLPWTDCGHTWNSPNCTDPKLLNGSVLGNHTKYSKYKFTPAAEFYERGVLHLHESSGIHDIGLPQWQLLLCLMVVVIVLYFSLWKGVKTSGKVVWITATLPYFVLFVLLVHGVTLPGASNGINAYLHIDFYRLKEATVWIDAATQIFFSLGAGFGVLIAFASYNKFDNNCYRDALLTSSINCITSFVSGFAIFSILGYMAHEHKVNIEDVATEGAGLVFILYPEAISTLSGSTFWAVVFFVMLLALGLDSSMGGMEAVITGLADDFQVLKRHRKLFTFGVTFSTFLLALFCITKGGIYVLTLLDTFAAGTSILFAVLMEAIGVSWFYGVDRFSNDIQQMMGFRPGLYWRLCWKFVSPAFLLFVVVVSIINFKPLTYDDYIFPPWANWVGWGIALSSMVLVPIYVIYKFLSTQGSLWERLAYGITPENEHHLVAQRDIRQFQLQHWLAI

[7] = target: L-type calcium channel, benzothiazepine site (Rattus norvegicus, UniProt P22002+P27732+Q02485); assay: Inhibition of binding to rat L-type Calcium channel benzothiazepine site at 10 uM; assay type: functional
HeLa [8] = assay: Antiviral activities in a cell culture HIV-1 infectivity inhibition assay using HeLa cells; assay type: functional; details: Homo sapiens
[9] = (§3) Inhibitory activity against rat Na+ channel site 2 at 10 uM
[10] = target: Voltage-gated inwardly rectifying potassium channel KCNH2 (Homo sapiens, UniProt Q12809); assay: Binding affinity against hERG Voltage-gated potassium channel subunit Kv11.1
Chain of Voltage-gated inwardly rectifying potassium channel KCNH2 (Q12809 whole entry): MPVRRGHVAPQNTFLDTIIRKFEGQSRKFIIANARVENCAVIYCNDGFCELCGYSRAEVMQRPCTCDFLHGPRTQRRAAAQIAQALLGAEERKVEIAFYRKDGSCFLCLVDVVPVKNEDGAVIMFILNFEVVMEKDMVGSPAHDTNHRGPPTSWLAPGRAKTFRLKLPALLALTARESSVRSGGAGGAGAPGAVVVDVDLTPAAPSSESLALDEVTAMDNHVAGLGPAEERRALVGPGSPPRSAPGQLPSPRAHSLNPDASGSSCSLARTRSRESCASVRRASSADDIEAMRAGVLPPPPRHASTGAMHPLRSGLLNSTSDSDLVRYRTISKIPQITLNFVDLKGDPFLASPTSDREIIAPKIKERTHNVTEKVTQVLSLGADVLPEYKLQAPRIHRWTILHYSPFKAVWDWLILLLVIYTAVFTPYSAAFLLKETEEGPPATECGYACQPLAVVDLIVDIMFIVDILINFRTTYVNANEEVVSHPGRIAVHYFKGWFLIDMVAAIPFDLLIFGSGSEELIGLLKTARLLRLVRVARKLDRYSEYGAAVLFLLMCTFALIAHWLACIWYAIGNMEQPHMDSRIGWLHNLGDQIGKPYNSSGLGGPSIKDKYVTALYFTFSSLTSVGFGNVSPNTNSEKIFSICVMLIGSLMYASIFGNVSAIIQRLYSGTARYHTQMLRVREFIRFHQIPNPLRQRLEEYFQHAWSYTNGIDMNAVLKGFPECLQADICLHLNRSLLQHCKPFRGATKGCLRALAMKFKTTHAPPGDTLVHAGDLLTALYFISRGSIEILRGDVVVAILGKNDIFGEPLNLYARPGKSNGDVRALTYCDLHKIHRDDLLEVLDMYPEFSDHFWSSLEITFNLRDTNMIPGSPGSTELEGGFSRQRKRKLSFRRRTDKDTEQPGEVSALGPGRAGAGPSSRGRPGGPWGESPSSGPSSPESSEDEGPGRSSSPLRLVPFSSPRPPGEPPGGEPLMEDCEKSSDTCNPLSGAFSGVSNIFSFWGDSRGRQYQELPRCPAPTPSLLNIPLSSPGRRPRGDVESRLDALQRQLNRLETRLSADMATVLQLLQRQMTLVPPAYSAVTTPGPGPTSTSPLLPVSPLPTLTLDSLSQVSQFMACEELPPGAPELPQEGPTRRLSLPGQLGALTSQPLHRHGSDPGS

in vivo [11] = details: rat, plasma
in vivo [12] = details: rat
in vivo [13] = details: rat; remark: listed apart in the source
[14] = Half life in dog (dosed as a mixture of five compounds at 0.5 mpk each via iv only); assay type: ADME, organism-based, Canis lupus familiaris; details: in vivo
How it was run: (§4)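 Dogs received a five-compound cassette by iv only, 0.5 mpk of each compound.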

Canis familiaris [15] = assay: […] AUCN in dog ( (dosed as a mixture of five compounds at 0.5 mpk each via iv only); assay type: ADME, organism-based, Canis lupus familiaris; details: in vivo
[16] = Plasma clearance in dog (dosed as a mixture of five compounds at 0.5 mpk each via iv only); assay type: ADME, organism-based, Canis lupus familiaris; details: read-out: Clp; how it was run: as §4
D(3) dopamine receptor [17] = target: T1, D(3) dopamine receptor; assay: as §1; remark: listed apart in the source
[18] = target: T2, Sodium-dependent dopamine transporter; assay: as §2; remark: listed apart in the source
[19] = In vitro antiviral activity using peripheral blood mononuclear cell (PBMC) HIV-1 spread assay; assay type: functional; details: Homo sapiens
[20] = In vitro antiviral activity using peripheral blood mononuclear cell (PBMC) HIV-1 spread assay in presence of 50% normal human serum; assay type: functional
Rattus norvegicus = species on record: Rattus norvegicus; assay: as §3
Canis familiaris [21] = assay: […] AUCN in dog (dosed as a mixture of five compounds at 0.5 mpk each via iv only); assay type: ADME, organism-based, Canis lupus familiaris; details: in vivo
Canis familiaris [22] = assay: Oral AUCN in dog (dosed at 0.5 mpk iv ); details: in vivo, 0.5 mg/kg
in vivo [23] = details: dog
in vivo [24] = details: dog, plasma, iv, 0.5 mg/kg

Compound	IC50 [2] [nM]	inhibition (D(3) dopamine receptor [3]) [%]	inhibition [4] [%]	inhibition [6] [%]	inhibition at 10 µM [7] [%]	IC90 (HeLa [8]) [nM]	IC50 [9] [nM]	clearance (in vivo [11]) [mL/min/kg]	bioavailability (in vivo [12]) [%]	half-life (in vivo [13]) [h]	half-life [14] [h]	AUC N (Canis familiaris [15]) [uM hr dose-1]	clearance [16] [mL/min/kg]	IC90 (HeLa [5]) [nM]	IC95 [19] [nM]	IC95 [20] [nM]	further results
CCn1nc(Cc2ccccc2)cc1C1CCN(C[C@H]2CN([C@@H](C(=O)O)C3CCCCC3)C[C@@H]2c2ccccc2)CC1																	IC90 (HeLa [1]): 0.4 nM
CC[C@H](C)[C@H](C(=O)O)N1C[C@H](CN2CCC(c3cc(Cc4ccc(OC)c(OC)c4)nn3CC)CC2)[C@@H](c2cccc(F)c2)C1	1.5	35	-4	15	36	0.4	7200							33			
CCn1nc(Cc2ccc(-c3ccccc3)cc2)cc1C1CCN(C[C@H]2CN([C@@H](C(=O)O)C3CCCCC3)C[C@@H]2c2cccc(F)c2)CC1	0.3					0.4		5.3	18	1.3				11			Ki [10]: 400 nM
CC[C@H](C)[C@H](C(=O)O)N1C[C@H](CN2CCC(c3cc(Cc4ccccc4)nn3CC)CC2)[C@@H](c2cccc(F)c2)C1									13	0.54				100			Ki [10]: 30000 nM

Further lines, with some results ahead:

IC50 [2] [nM]	inhibition (D(3) dopamine receptor [3]) [%]	inhibition [4] [%]	inhibition [6] [%]	inhibition at 10 µM [7] [%]	IC90 (HeLa [8]) [nM]	IC50 [9] [nM]	clearance (in vivo [11]) [mL/min/kg]	bioavailability (in vivo [12]) [%]	half-life (in vivo [13]) [h]	half-life [14] [h]	AUC N (Canis familiaris [15]) [uM hr dose-1]	clearance [16] [mL/min/kg]	Compound	IC90 (HeLa [5]) [nM]	IC95 [19] [nM]	IC95 [20] [nM]	further results
1.1			42	46	0.4	1200	8.8	41	2.3	3.1	6.8	3.8	CC[C@H](C)[C@H](C(=O)O)N1C[C@H](CN2CCC(c3cc(Cc4ccc(OC(F)(F)F)cc4)nn3CC)CC2)[C@@H](c2cccc(F)c2)C1	33	2.5	20	IC50 (D(3) dopamine receptor [17]): 2700 nM; IC50 [18]: 3600 nM
1.6	39	36	13	15	< 0.14					0.55	0.24	108	CCn1nc(Cc2ccc(S(C)(=O)=O)cc2)cc1C1CCN(C[C@H]2CN([C@@H](C(=O)O)C(C)(C)C)C[C@@H]2c2cccc(F)c2)CC1	11	6.2	8.1	inhibition (Rattus norvegicus): 7%
0.3					0.4					2.8		5.5	CCn1nc(Cc2ccc(C(F)(F)F)cc2)cc1C1CCN(C[C@H]2CN([C@@H](C(=O)O)C(C)(C)C)C[C@@H]2c2cccc(F)c2)CC1	33			AUC N (Canis familiaris [21]): 4.9 uM hr dose-1
										0.75		25	CCn1nc(Cc2ccccc2)cc1C1CCN(C[C@H]2CN([C@@H](C(=O)O)C(C)(C)C)C[C@@H]2c2cccc(F)c2)CC1	100			AUC N (Canis familiaris [21]): 1.2 uM hr dose-1; AUC N (Canis familiaris [22]): 2.3 µM hr dose-1; half-life (in vivo [23]): 0.64 h; clearance (in vivo [24]): 13 mL/min/kg
1.3		17	23	1	< 0.14								CCn1nc(Cc2ccc(C#N)cc2)cc1C1CCN(C[C@H]2CN([C@@H](C(=O)O)C(C)(C)C)C[C@@H]2c2cccc(F)c2)CC1	3.7			IC50 (D(3) dopamine receptor [17]): 4000 nM; inhibition (Rattus norvegicus): 44%
1.2	44	9	3	-8	< 0.14	3200	2.1	33	1.1	2.1	1.9	14	CCn1nc(Cc2ccc(OC)c(OC)c2)cc1C1CCN(C[C@H]2CN([C@@H](C(=O)O)C(C)(C)C)C[C@@H]2c2cccc(F)c2)CC1	11	1.6	31	
